Measurements from ChEMBL document CHEMBL1143573, “Synthesis and structure-activity relationships of a new model of arylpiperazines. 8. Computational simulation of ligand-receptor interaction of 5-HT(1A)R agonists with selectivity over alpha1-adrenoceptors” (J Med Chem, 2005).

How the values were obtained:
[1] = target: T1, Adrenergic receptor alpha-1 (Rattus norvegicus, UniProt P15823+P23944+P43140); experiment: In vitro inhibition of [3H]prazosin binding to Alpha-1 adrenergic receptor in rat cerebral cortex membranes; format: cell membranes, Membrane
T1 sequence (P15823 whole entry): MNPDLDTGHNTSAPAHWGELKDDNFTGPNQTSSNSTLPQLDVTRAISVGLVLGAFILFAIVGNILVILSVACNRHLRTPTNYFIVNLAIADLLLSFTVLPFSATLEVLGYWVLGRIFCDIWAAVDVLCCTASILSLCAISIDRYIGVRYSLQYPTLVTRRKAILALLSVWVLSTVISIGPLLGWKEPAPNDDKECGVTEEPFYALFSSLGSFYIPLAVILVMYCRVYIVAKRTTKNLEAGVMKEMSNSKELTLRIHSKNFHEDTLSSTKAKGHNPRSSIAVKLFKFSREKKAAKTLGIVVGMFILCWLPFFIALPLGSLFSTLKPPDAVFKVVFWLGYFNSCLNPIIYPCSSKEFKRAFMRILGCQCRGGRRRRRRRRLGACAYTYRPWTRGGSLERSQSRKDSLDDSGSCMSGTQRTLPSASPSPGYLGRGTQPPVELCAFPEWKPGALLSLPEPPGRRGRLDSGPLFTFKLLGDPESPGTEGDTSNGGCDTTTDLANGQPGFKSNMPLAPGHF
T1 sequence (P23944 whole entry): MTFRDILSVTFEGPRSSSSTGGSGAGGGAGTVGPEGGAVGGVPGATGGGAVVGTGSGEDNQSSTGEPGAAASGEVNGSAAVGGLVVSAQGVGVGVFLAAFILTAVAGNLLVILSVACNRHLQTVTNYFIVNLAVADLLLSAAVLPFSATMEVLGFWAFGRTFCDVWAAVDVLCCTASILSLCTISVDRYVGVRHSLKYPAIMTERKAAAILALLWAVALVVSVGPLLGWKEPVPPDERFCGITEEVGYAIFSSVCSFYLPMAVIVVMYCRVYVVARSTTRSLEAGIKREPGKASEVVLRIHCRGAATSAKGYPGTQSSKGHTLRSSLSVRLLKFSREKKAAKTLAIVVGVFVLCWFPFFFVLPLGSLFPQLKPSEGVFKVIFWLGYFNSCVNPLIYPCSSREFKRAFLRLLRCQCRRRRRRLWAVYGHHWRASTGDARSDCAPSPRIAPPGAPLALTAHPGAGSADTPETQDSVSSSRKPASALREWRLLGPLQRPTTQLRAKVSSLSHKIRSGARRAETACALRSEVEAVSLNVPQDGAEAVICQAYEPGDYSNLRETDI
T1 sequence (P43140 whole entry): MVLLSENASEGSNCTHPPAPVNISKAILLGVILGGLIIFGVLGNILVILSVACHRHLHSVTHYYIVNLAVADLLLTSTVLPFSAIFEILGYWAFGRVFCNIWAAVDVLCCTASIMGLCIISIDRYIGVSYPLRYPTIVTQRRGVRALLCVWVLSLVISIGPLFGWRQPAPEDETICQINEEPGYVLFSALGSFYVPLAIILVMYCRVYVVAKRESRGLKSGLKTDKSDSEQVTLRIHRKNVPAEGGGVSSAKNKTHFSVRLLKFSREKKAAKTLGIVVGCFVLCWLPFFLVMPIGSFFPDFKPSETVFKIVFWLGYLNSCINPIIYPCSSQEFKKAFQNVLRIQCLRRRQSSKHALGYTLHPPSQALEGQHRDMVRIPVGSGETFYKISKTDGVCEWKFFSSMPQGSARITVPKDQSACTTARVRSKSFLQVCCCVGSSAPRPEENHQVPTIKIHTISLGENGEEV
Method in brief: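 Rat cerebral cortex membranes (about 250 µg protein) in 50 mM Tris-HCl with 10 mM MgCl2, pH 7.4. Incubated 30 min at 25 °C with 0.2 nM [3H]prazosin and six competitor concentrations. Nonspecific binding with 10 µM phentolamine. Compounds screened at 10^-6 M, curves run if displacement exceeded 55%. Triplicates, 2-4 experiments; Ki by Cheng-Prusoff.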

D(2) dopamine receptor = D(2) dopamine receptor (Rattus norvegicus, UniProt P61169); experiment: In vitro inhibition of [3H]-raclopride binding to Dopamine receptor D2 in rat striatum membranes; format: cell membranes, Membrane
Sequence of D(2) dopamine receptor (P61169 whole entry): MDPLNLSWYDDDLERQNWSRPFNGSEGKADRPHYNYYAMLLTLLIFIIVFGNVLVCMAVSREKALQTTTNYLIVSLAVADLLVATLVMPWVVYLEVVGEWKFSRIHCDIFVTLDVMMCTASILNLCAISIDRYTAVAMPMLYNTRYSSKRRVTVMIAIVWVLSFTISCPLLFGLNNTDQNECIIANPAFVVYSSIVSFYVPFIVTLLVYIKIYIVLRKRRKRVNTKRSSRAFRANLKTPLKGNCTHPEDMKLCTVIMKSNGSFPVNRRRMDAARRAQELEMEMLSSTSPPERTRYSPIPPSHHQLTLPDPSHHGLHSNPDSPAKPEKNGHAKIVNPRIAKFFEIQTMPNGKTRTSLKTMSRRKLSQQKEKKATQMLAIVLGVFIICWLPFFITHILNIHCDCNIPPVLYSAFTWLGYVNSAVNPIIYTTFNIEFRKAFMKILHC
Method in brief: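 Male Sprague-Dawley rat striatum membranes (125-150 µg protein) incubated 60 min at 25 °C with 0.8 nM [3H]raclopride and six competitor concentrations. Nonspecific binding with 1 µM (+)-butaclamol. GF/B filtration, scintillation counting, triplicates. Ki by Cheng-Prusoff.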

[2] = target: 5-hydroxytryptamine receptor 2A (Rattus norvegicus, UniProt P14842); experiment: In vitro inhibition of [3H]ketanserin binding to 5-hydroxytryptamine 2A receptor in rat cerebral frontal cortex membranes; format: cell membranes, Membrane
Sequence of 5-hydroxytryptamine receptor 2A (P14842 whole entry): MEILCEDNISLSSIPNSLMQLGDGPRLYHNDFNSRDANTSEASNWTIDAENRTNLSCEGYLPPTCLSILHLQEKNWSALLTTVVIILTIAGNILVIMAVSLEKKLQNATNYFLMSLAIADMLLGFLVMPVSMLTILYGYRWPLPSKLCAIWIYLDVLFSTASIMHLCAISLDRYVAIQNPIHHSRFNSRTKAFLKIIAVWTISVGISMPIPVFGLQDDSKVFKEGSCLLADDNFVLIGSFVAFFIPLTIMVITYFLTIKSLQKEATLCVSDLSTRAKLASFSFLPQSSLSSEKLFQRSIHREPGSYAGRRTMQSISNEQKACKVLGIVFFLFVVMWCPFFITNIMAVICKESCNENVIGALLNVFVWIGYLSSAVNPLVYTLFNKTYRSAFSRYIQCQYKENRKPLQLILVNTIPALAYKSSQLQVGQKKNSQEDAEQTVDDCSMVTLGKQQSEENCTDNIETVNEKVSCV
Method in brief: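 Rat frontal cortex membranes were incubated 15 min at 37 °C with 0.4 nM [3H]ketanserin. Nonspecific binding with 1 µM cinanserin. Filtration, scintillation counting, triplicates; Ki by Cheng-Prusoff.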

[3] = target: T2, 5-hydroxytryptamine receptor 1A (Homo sapiens, UniProt P08908); experiment: (§1) Inhibition of forskolin-induced increase in cAMP in human 5-hydroxytryptamine 1A receptor expressed HeLa cells; format: functional, cell-based
T2 sequence (P08908 whole entry): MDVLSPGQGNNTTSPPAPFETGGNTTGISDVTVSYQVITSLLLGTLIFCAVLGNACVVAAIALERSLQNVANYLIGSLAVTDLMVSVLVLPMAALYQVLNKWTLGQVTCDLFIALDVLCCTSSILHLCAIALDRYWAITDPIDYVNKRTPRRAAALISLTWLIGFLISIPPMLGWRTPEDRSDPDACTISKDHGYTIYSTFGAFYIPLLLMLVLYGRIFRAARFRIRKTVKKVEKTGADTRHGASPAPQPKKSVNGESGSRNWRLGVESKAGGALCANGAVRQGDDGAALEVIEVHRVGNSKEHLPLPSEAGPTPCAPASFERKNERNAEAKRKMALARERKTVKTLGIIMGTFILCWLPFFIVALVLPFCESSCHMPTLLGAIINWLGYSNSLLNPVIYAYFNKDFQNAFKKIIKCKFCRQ
Method in brief: (§2)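 HeLa cells stably expressing human 5-HT1A (HA 6) were plated 48 h ahead. Cells treated 10 min at 37 °C, 5% CO2, with 0.5 mM IBMX, 10 µM forskolin and compound (10-9-10-5 M), then lysed in 65% ethanol. cAMP measured by [3H] radioimmunoassay, expressed as % of forskolin-stimulated adenylate cyclase activity. Duplicate experiments, four wells per concentration; EC50 by curve fit.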

[4] = target: T3, 5-hydroxytryptamine receptor 1A (Homo sapiens) (UniProt P08908); experiment: as §1; format: functional, cell-based; method in brief: as §2
T3 sequence (whole entry): T2 sequence (P08908 whole entry)

[5] = target: GABA-A receptor; anion channel; experiment: In vitro inhibition of [3H]flunitrazepam binding to Benzodiazepine receptor of rat cerebral cortex membranes; format: cell membranes, Membrane
Method in brief: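 Rat brain membranes (about 100 µg protein) in 25 mM potassium phosphate, pH 7.4, incubated 90 min at 0-4 °C with 0.25 nM [3H]flunitrazepam. Nonspecific binding with 2 µM diazepam. Filtration, scintillation counting, triplicates; Ki by Cheng-Prusoff.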

[6] = target: 5-hydroxytryptamine receptor 4 (Rattus norvegicus, UniProt Q62758); experiment: In vitro inhibition of [3H]GR-113808 binding to 5-hydroxytryptamine 4 receptor of rat striatum membranes; format: cell membranes, Membrane
Sequence of 5-hydroxytryptamine receptor 4 (Q62758 whole entry): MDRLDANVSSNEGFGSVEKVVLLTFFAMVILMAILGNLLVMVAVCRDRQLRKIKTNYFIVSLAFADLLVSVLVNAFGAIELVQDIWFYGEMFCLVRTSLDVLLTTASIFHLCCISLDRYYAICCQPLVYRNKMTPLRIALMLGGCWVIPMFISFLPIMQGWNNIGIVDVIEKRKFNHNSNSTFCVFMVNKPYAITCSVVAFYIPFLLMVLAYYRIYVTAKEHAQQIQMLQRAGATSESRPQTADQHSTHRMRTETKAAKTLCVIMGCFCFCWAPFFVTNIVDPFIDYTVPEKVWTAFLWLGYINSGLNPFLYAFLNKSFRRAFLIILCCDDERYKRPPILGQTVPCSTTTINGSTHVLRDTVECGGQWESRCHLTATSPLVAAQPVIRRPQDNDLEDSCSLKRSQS
Method in brief: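 Membranes from rat striatum were incubated 30 min at 37 °C with 0.1 nM [3H]GR113808 in 50 mM HEPES, pH 7.4. Nonspecific binding with 30 µM 5-HT. Bound radioactivity counted after GF/B filtration, triplicates. Ki from iterative curve fit via Cheng-Prusoff.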

[7] = target: T4, 5-hydroxytryptamine receptor 1A (Rattus norvegicus, UniProt P19327); experiment: In vitro inhibition of [3H]8-OH-DPAT binding to 5-hydroxytryptamine 1A receptor in rat cerebral cortex membranes; format: cell membranes, Membrane
T4 sequence (P19327 whole entry): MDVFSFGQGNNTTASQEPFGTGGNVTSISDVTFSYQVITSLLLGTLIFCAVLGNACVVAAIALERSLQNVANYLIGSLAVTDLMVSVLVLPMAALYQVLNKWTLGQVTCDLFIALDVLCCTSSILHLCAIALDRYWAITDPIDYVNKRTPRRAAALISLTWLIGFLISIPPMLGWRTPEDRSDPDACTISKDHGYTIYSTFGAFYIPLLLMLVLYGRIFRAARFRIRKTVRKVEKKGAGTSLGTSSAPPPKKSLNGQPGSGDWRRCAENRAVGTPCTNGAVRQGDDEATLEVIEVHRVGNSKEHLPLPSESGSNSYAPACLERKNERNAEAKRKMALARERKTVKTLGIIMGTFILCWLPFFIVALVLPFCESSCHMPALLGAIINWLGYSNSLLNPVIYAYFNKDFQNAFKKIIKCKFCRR
Method in brief: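 Rat cerebral cortex membranes (about 1 mg protein) incubated 15 min at 37 °C with 0.6 nM [3H]-8-OH-DPAT in 50 mM Tris-HCl, pH 7.4, containing 10 nM clonidine and 30 nM prazosin. Nonspecific binding with 10 µM 5-HT. Compounds screened at 10^-6 M; curves run if displacement exceeded 55%. Filtration, scintillation counting, triplicates, 2-4 experiments; Ki by Cheng-Prusoff.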

[8] = target: Sodium-dependent serotonin transporter (Rattus norvegicus, UniProt P31652); experiment: In vitro inhibition of [3H]paroxetine binding to 5-hydroxytryptamine transporter in rat cerebral cortex membranes; format: cell membranes, Membrane
Sequence of Sodium-dependent serotonin transporter (P31652 whole entry): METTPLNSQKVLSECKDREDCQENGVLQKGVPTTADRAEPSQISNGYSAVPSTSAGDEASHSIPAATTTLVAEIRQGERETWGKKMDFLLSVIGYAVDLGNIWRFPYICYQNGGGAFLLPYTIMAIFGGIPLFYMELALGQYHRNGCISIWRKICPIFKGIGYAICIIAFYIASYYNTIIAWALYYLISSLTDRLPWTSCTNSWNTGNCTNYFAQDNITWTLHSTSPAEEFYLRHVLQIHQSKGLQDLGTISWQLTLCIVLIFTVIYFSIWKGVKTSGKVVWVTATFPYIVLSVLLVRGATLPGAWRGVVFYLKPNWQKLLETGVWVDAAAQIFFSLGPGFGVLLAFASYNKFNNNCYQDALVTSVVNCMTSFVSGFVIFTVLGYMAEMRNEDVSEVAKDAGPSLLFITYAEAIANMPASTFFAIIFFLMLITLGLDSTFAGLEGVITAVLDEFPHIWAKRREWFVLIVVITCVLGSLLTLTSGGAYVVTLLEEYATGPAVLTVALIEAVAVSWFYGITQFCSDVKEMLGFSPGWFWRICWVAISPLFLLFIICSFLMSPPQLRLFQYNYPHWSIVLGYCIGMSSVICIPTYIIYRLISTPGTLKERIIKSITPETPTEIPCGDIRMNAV
Method in brief: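 Rat cortical membranes (about 120 µg protein) incubated 60 min at 25 °C with 0.2 nM [3H]paroxetine. Buffer is Tris-HCl with 20 mM NaCl and 5 mM KCl, pH 7.4. Nonspecific binding with 10 µM fluoxetine. Filtration, scintillation counting, triplicates; Ki by Cheng-Prusoff.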

[9] = target: T5, 5-hydroxytryptamine receptor 3A (Rattus norvegicus, UniProt P35563); experiment: In vitro inhibition of [3H]LY-278584 binding to 5-hydroxytryptamine 3 receptor in rat cerebral cortex membranes; format: cell membranes, Membrane
T5 sequence (P35563 whole entry): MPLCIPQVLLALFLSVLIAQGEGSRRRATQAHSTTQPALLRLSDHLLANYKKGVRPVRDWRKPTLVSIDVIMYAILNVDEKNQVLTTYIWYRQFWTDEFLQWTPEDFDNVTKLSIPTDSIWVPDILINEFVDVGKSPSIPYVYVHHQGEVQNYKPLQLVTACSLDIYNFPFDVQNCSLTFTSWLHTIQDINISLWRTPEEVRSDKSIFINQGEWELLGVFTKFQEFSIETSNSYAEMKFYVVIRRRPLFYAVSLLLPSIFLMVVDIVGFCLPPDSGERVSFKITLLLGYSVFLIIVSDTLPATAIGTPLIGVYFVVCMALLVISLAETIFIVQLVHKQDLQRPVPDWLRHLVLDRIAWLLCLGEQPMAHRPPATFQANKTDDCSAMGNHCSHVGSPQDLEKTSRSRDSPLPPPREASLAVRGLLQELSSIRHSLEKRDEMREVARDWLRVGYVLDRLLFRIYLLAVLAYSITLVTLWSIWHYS
Method in brief: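 Sucrose-prepared rat cerebral cortex membranes were incubated 30 min at 25 °C with 0.7 nM [3H]LY278584. Nonspecific binding with 10 µM 5-HT. Filtration and scintillation counting, triplicates; Ki by Cheng-Prusoff.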

[10] = target: 5-hydroxytryptamine receptor 7 (Rattus norvegicus, UniProt P32305); experiment: In vitro inhibition of [3H]5-CT binding to 5-hydroxytryptamine 7 receptor in rat hypothalamus membranes; format: cell membranes, Membrane
Sequence of 5-hydroxytryptamine receptor 7 (P32305 whole entry): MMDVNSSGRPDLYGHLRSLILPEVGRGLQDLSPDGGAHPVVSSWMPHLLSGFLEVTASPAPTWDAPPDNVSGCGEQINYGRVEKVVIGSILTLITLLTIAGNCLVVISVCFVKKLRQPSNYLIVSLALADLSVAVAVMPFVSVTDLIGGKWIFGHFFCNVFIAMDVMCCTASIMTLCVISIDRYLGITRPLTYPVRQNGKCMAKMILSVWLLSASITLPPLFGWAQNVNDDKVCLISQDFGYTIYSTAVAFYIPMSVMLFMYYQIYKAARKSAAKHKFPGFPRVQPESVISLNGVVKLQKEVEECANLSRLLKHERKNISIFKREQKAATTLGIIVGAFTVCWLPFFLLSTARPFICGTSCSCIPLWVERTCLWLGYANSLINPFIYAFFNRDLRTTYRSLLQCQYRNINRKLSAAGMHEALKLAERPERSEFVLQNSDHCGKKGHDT
Method in brief: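 Rat hypothalamus membranes were incubated 120 min at 23 °C with 0.5 nM [3H]-5-CT. Nonspecific binding with 10 µM 5-HT. Filtration and scintillation counting, triplicates, 2-4 experiments. Ki from curve fit by Cheng-Prusoff.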

Ki [1]	SMILES	other results
> 1000 nM	C[C@@H]1CN(c2cccc3ccccc23)CCN1CN1CC(=O)N2CCC[C@@H]2C1=O	
34.4 nM	C[C@H]1CN(c2cccc3ccccc23)CCN1CCCCN1CC(=O)N2CCC[C@H]2C1=O	
> 1000 nM	C[C@@H]1CN(c2cccc3ccccc23)CCN1CN1CC(=O)N2CCC[C@H]2C1=O	
8 nM	O=C1C2CCCN2C(=O)CN1CCCCN1CCN(c2cccc3ccccc23)CC1 (configuration not stated)	
> 1000 nM	C[C@H]1CN(c2cccc3ccccc23)CCN1CN1CC(=O)N2CCC[C@H]2C1=O	
> 1000 nM	C[C@H]1CN(c2cccc3ccccc23)CCN1CN1CC(=O)N2CCC[C@@H]2C1=O	
> 1000 nM	O=C1C2CCCN2C(=O)CN1CN1CCN(c2cccc3ccccc23)CC1 (configuration not stated)	Ki [7]: 6.7 nM
20.1 nM	C[C@@H]1CN(c2cccc3ccccc23)CCN1CCCCN1CC(=O)N2CCC[C@@H]2C1=O	

Continued, compound first:

SMILES	Ki [1]	other results
O=C1C2CCCN2C(=O)N1CN1CCN(c2cccc3ccccc23)CC1 (configuration not stated)	> 1000 nM	
O=C1C2CCCN2C(=O)N1CN1CCN(c2cccc3[nH]cnc23)CC1 (configuration not stated)	> 10000 nM	
O=C1C2CCCCN2C(=O)N1CN1CCN(c2cccc3ccccc23)CC1 (configuration not stated)	> 1000 nM	
O=C1[C@@H]2CCCN2C(=O)CN1CN1CCN(c2cccc3ccccc23)CC1	> 1000 nM	Ki (D(2) dopamine receptor): 192 nM; Ki [2]: 13.5 nM; EC50 [3]: 150 nM; Maximal effect [4]: 90.3%; Ki [5]: > 10000 nM; Ki [6]: > 10000 nM; Ki [7]: 4.1 nM; Ki [8]: 976 nM; Ki [9]: 8.9 nM; Ki [10]: 101 nM
O=C1[C@H]2CCCN2C(=O)CN1CN1CCN(c2cccc3ccccc23)CC1	> 1000 nM	Ki [7]: 4.6 nM
O=C1C2CCCCN2C(=O)N1CN1CCN(c2cccc3c2OCCO3)CC1 (configuration not stated)	> 1000 nM	
O=C1C2CCCN2C(=O)CN1CN1CCN(c2cccc3c2CC=COO3)CC1 (configuration not stated)	> 1000 nM	Ki [7]: 11.6 nM
O=C1[C@@H]2CCCN2C(=O)CN1CN1CCN(c2cccc3c2CC=COO3)CC1	> 1000 nM	Ki [7]: 12.3 nM
O=C1C2CCCN2C(=O)N1CCCCN1CCN(c2cccc3[nH]cnc23)CC1 (configuration not stated)	19.4 nM	
CCS(=O)(=O)Nc1cccc(N2CCN(CCCCN3C(=O)C4CCCN4C3=O)CC2)c1 (configuration not stated)	> 1000 nM	
